Assay results collected from several papers.
Each line is one published result; the experiments were not run side by side.
Target: Activin receptor type-1-like (ACVRL1, Homo sapiens, UniProt P37023)

Compound | assay | conditions | measurement | value
CC(=O)c1c(NS(C)(=O)=O)c2cc(-c3ccc(Cl)cc3)c(-c3ccc(Cl)cc3Cl)nc2n(C)c1=O | cell-free assay, competition with immobilised ligand | 1 µM | remaining binding | 100%
CCN(CC)CCNC(=O)c1c(C)[nH]c(/C=C2\C(=O)Nc3ccc(F)cc32)c1C | cell-free assay | 0.5 µM | remaining signal | 112%
O=C(Nc1cnn(-c2csc(C(=O)NC3COC3)c2)c1)Nc1ccccc1Cl | enzyme activity, inhibitor | 5 µM | remaining activity | 107%
COc1cc(Cl)c(C(=O)N[C@@H](CN[C@H]2CC[C@@H](N)CC2)Cc2ccc(C#N)cc2)cc1-c1ccc(CN[C@H](C)c2ccc(C)cc2)o1 | enzyme activity, inhibitor | 1 µM | remaining activity | 123%
CN1CC(Oc2cnc(C#N)cc2-c2ccn3nc(NC(=O)C4CC4)cc3c2)C1 | enzyme activity, inhibitor | 1 µM | inhibition | 4%
Cc1ccc(C(=O)NCc2ccsc2)cc1C#Cc1cn(C(C)C)c2ncnc(N)c12 | enzyme activity, inhibitor | 1 µM | activity vs control | 94%
CC(C)(C)c1nc2c(s1)c1nc(N)ncc1c1ccc(NS(=O)(=O)c3c(F)cccc3F)c(F)c12 | enzyme activity, inhibitor, radiometric | 1 µM | remaining activity | 87%
C#Cc1cccc(Nc2ncnc3cc(OCCOC)c(OCCOC)cc23)c1 | cell-free assay | 0.5 µM | remaining signal | 101%
CCCCN(CCCC)C(=O)CN1C[C@H](c2cc(OC)c3c(c2)OCO3)[C@@H](C(=O)O)[C@@H]1CC(C)(C)CCC | cell-free assay, competition with immobilised ligand | 1 µM | remaining binding | 100%
O=C1NC(=O)c2cc(Nc3ccc(F)cc3)c(Nc3ccc(F)cc3)cc21 | cell-free assay | 0.5 µM | remaining signal | 95.9%
O=C(O)[C@@H]1[C@@H](Cn2nnc3ccccc3c2=O)CC[C@H]1C(=O)c1ccc(OCCC2CCOCC2)cc1 | binding, competition with immobilised ligand | 1 µM | remaining binding | 97%
Cc1cc(NC(=O)c2cccc3cc(-c4cccc5[nH]nc(N)c45)ccc23)ccc1F | enzyme activity, inhibitor | 0.1 µM | activity vs control | 143%
CO[C@@H](C)c1c(Nc2ccc([C@H](N(C)C(=O)C3CCS(=O)(=O)CC3)C(F)(F)F)cc2)cnc2cc(Cl)nn12 | cell-free assay, competition with immobilised ligand | 1 µM | remaining binding | 100%
COc1cc2c(N3CCN(C(=O)Nc4ccc(OC(C)C)cc4)CC3)ncnc2cc1OCCCN1CCCCC1 | cell-free assay | 0.5 µM | remaining signal | 102%
O=C(Nc1cnn(-c2csc(C(=O)NC3COC3)c2)c1)Nc1c(F)cccc1Cl | enzyme activity, inhibitor | 5 µM | remaining activity | 120%
